Measurements from ChEMBL document CHEMBL1151837, “Structural reassignment, absolute configuration, and conformation of hypurticin, a highly flexible polyacyloxy-6-heptenyl-5,6-dihydro-2H-pyran-2-one” (J Nat Prod, 2009).
Converted amounts (≈) assume the structure as drawn.

Key:
HEp-2 = assay: Cytotoxicity against human Hep2 cells after 72 hrs by sulforhodamine B assay; assay type: functional, cell-based; conditions: HEp-2, 72 h
In short: (§1)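 Cells kept in RPMI 1640 with 10% FBS at 37 °C, 5% CO2, humidified. Log-phase cells treated in triplicate at 0.16–20.0 µg/mL for 72 h. Cell density read by sulforhodamine B. Value is the dose giving 50% inhibition of control growth (ED50). Ellipticine served as positive control.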

KB = assay: Cytotoxicity against human KB cells after 72 hrs by sulforhodamine B assay; assay type: functional, cell-based; in short: as §1
HeLa [1] = assay: Cytotoxicity against human HeLa cells after 72 hrs by sulforhodamine B assay; assay type: functional, cell-based; in short: as §1
HeLa [2] = assay: Cell cycle arrest in human HeLa cells assessed as accumulation at G1 phase at 10 times IC50 after 48 hrs by flow cytometry; assay type: functional
In short: (§2)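 HeLa cells in log phase exposed 48 h to compound in DMSO at ten times its cytotoxicity IC50. Fixed in cold 70% (v/v) EtOH, then stained 12 h at 4 °C with Triton X-100, trisodium citrate and RNase A, and filtered through nylon mesh. DNA content measured by flow cytometry gives the percentage of cells in G1, S and G2.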

HeLa [3] = assay: Cell cycle arrest in human HeLa cells assessed as accumulation at S phase at 10 times IC50 after 48 hrs by flow cytometry; assay type: functional; in short: as §2
HeLa [4] = assay: Cell cycle arrest in human HeLa cells assessed as accumulation at G2 phase at 10 times IC50 after 48 hrs by flow cytometry; assay type: functional; in short: as §2

| SMILES | IC50 (HEp-2) | IC50 (KB) | IC50 (HeLa [1]) | Activity (HeLa [2]) | Activity (HeLa [3]) | Activity (HeLa [4]) |
| --- | --- | --- | --- | --- | --- | --- |
| Cc1c2ccncc2c(C)c2c1[nH]c1ccccc12 [ELLIPTECINE] | 0.4 mg/L (≈ 1.62 µM) | 0.4 mg/L (≈ 1.62 µM) | 0.4 mg/L (≈ 1.62 µM) | – | – | – |
| CC(=O)O[C@H]([C@@H](OC(C)=O)[C@H](/C=C\[C@H]1CC=CC(=O)O1)OC(C)=O)[C@H](C)OC(C)=O [SPICIGEROIDE] | 9.4 mg/L (≈ 22 µM) | 5.4 mg/L (≈ 12.7 µM) | 15.9 mg/L (≈ 37.3 µM) | 40% | 34% | 23% |
| CC(=O)O[C@H](/C=C\[C@H]1CC=CC(=O)O1)C[C@@H](OC(C)=O)[C@H](C)OC(C)=O [HYPTOLIDE] | 6.2 mg/L (≈ 16.8 µM) | 3.6 mg/L (≈ 9.77 µM) | 2.8 mg/L (≈ 7.6 µM) | 34% | 57% | 7% |
